eIF2B yeast act: eIF2B (yeast) activity modulation; S. cerevisiae eIF2B-epsilon R284H, GCN4-lacZ luminescence; inhibition, % at 25 µM (by protocol); 27,000 tested, 0.91% active;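 active means mutant luminescence inhibited past about 50% while wild type luminescence and mutant growth stay under set limits, limit read from the data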
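Material – yeast eIF2B-epsilon R284H mutant carrying GCN4–beta-galactosidase fusion · Medium – YPD yeast growth medium · Compound – one concentration, 25 µM, 0.25% DMSO · Times – 16 h at 30 °C exposure · Signal – Beta-Glo luminescence plus absorbance at 595 nm · Read-out – % inhibition of reporter signal and growth versus controls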
The depositor's hits bear a star. The entries come from a sample that favours hits as a whole.

SMILES	eIF2B yeast act
c1ccc(-c2cc3n(c2)CCc2ccccc2-3)cc1	-6.8
CCOc1ccc(C2C(C#N)=C(N)N3C(=C2C#N)Sc2ccccc23)cc1 (configuration not stated)	53.5*
CCCCn1c(SCC(=O)NCc2ccco2)nc2ccc(N3CCOCC3)cc2c1=O	1.7
Cc1cccc(OCC(=O)Nc2ccc(N3CCN(S(C)(=O)=O)CC3)cc2)c1	-7.9
CC1CCN(C(=O)CSc2ccc3nnc(-c4ccccc4)n3n2)CC1	-7.4
COc1ccc(-c2nnc3n2N=C(C)CS3)cc1OC	26.0
Cc1ccc(C)c(N2CCN(S(=O)(=O)c3ccc4c(c3)CCC(=O)N4)CC2)c1	22.5
C=CCOC(=O)C1=C(C)NC(SC)=C(C#N)C1c1cccs1 (configuration not stated)	9.6
COc1ccc(OC)c(S(=O)(=O)NC(C)(C)C)c1	13.8
COc1cccc(C(=O)Oc2cc(-c3ccccc3)no2)c1	21.2
Cn1c(=O)c2c(ncn2CC(=O)Nc2ccccc2Sc2ccccc2)n(C)c1=O	14.2
O=C(Nc1ccc(Cl)cc1-c1nc2ccccc2s1)c1ccco1	5.4
Cc1cc(Nc2ccccc2)nn1C(=O)c1ccc(Br)cc1	13.6
O=C(CSc1nnc(-c2ccco2)o1)NC(=O)Cc1ccccc1	23.9
CCCCCn1c(SCC(=O)OCC)nc2cc(C(=O)NCc3ccco3)ccc2c1=O	56.1*
Cc1cc(/C=C(\C#N)C(=O)NCc2ccco2)c(C)n1C1CCCC1	27.5
O=C(Nc1ccc(N2CCOCC2)cc1)c1ccncc1	-13.1
O=C(c1ccco1)N1CCN(c2nc(-c3ccc(F)cc3)cs2)CC1	25.6
CC1(C)Cc2c(sc3c2c(=N)n(Cc2ccco2)c(=O)n3Cc2ccc(F)cc2)CO1	56.6*
Cc1ccc(-c2nnn(CC(=O)N(Cc3cccs3)C(C(=O)NC3CCCC3)c3ccncc3)n2)cc1 (configuration not stated)	3.4
O=C(Cn1c(=O)n(Cc2ccco2)c(=O)c2c3c(sc21)CCCCC3)c1ccccc1	27.8
O=C(OCn1nnc2ccccc2c1=O)c1ccc2c(=O)n3c(nc2c1)CCC3	18.9
C=CCN(C(=O)CCC(=O)O)C1CC(=O)N(c2ccc(OC)cc2)C1=O (configuration not stated)	50.4*
Cc1ccnc2nc(C(=O)Nc3ccc(N4CCOCC4)cc3)nn12	52.6*
CCCCC(=O)Nc1ccc(N2CCN(S(C)(=O)=O)CC2)cc1	61.9*
SMILES	eIF2B yeast act
COC(=O)c1cc2occc2n1CC(=O)Nc1ccc(OC)c(OC)c1	60.3*
COCCNC(=O)c1cc2oc3ccccc3c2n1C	40.5
O=C(O)c1ccc(CSc2n[nH]c(-c3ccco3)n2)cc1	66.7*
O=S(=O)(/N=C/c1c(O)ccc2ccccc12)c1cccs1	17.8
COCCNC(=O)C(=O)N/N=C/c1ccccc1C(F)(F)F	23.8
CCCCCCC(=O)N(O)C1CC(=O)N(c2ccc(C)cc2)C1=O (configuration not stated)	74.6
Cc1c(NC(=O)Nc2ccc(Cl)c(Cl)c2)c(=O)n(-c2ccccc2)n1C	18.1
CCCCn1c(=O)n(C)c(=O)c2c3c(sc21)COC(C)(C)C3	15.6
COc1ccccc1NC(=O)CSc1nnc(-c2ccco2)o1	-1.9
Cc1cc(C)cc(NC(=O)CCN2CC(C)OC(C)C2)c1 (configuration not stated)	11.6
COc1ccc2c(C(=O)CN3CCN(c4ccccc4)CC3)c[nH]c2c1	8.3
COc1cccc(C2NC(=O)NC(C)=C2C(=O)Nc2cccc(C)c2C)c1 (configuration not stated)	3.6
CCCOCC1CC2(CC(C)(c3csc(N)n3)OC2=O)C(=O)O1 (configuration not stated)	61.2*
COc1ccc(N2C(=O)CC(SCC(=O)O)C2=O)cc1 (configuration not stated)	37.1
CCN1CCN(C(=O)Nc2ccccc2OC)CC1	18.3
Cc1cc(NC(=O)c2ccc(NC(=O)CC(C)C)cc2)no1	21.6
CCS(=O)(=O)c1ccc2oc(SCC(=O)NC(C)C3CC4CCC3C4)nc2c1 (configuration not stated)	-30.4
CN(CC(=O)Nc1ccc(Cl)cc1)CC(=O)Nc1cc(Cl)ccc1C#N	-26.5
CCCCCOC(=O)c1cc(=O)[nH]c2ccccc12	12.6
Cc1cccn2c(=O)c3cc(C(=O)N4CCN(c5ccccc5)CC4)n(C)c3nc12	-7.5
CCCSC1=C(C#N)C(c2cccs2)C(C(=O)Nc2ccccc2)=C(C)N1 (configuration not stated)	20.6
Cc1ccc(S(=O)(=O)Cc2cccc(C(=O)N3CCOCC3)c2)cc1	-3.2
Cc1ccccc1NC(=O)Cc1nc(CSc2nnc(-c3ccc4c(c3)OCO4)o2)cs1	1.4
CC1=C(C(=O)Nc2cccc(C)n2)C(c2ccc3c(c2)OCO3)C2=C(CC(c3ccco3)CC2=O)N1 (configuration not stated)	11.8
Cc1ccc(S(=O)(=O)N2CCCN(S(=O)(=O)c3ccc(C)cc3)CC2)cc1	-22.7
COc1cccc(C(=O)COC(=O)C(C)N2C(=O)C3C4C=CC(C4)C3C2=O)c1 (configuration not stated)	9.6
O=C(NCc1ccco1)C(c1ccc(F)cc1)N(CC1CCCO1)C(=O)Cn1nnc2ccccc21 (configuration not stated)	14.8
COc1ccc(S(=O)(=O)CCC(=O)N2c3ccccc3CC2C)cc1 (configuration not stated)	55.8*
COc1ccc(-c2nnn(CC(=O)N(Cc3ccc(F)cc3)C(C(=O)NC3CCCC3)c3ccc(F)cc3)n2)cc1 (configuration not stated)	55.5*

High-throughput results: PubChem, PCMD
